# Laboratory results reported in ChEMBL document CHEMBL1122125, “Synthesis and in vivo antitumor activity of potential 5-fluorouracil prodrugs” (1982).
# Legend:
# Type in all cases: functional
# Mus musculus [1] = experiment: Antitumor activity was determined for median survival of mice against P-388 leukemia in mice at a dose of 200 mg/kg
# Procedure, shortened: (§1)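 Male B6D2F1J mice implanted ip with 10⁶ P-388 cells on day 0; test agents given ip on days 1–4 (qd × 4) in sterile saline, or in 10% Tween 80 for the lipophilic thioether. Groups of 5 treated mice, with 10–17 untreated controls per experiment. Mice weighed on days 1 and 7 to give the 7-day weight change in g and %. Survival recorded in days as median and range.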
# Mus musculus [2] = experiment: Antitumor activity was determined for 7-day average percent weight change against P-388 leukemia in mice at a dose of 25 mg/kg
# Procedure, shortened: (§2)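 Male B6D2F1J mice given 10⁶ P-388 cells ip on day 0, then treated ip once daily on days 1-4 (qd × 4), 5 mice per dose group. Compounds dosed in sterile saline, except one lipophilic thioether given in 10% Tween 80. Mice weighed on days 1 and 7; mean weight per mouse on day 1 and 7-day weight change reported in g and as percent.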
# Mus musculus [3] = experiment: Antitumor activity was determined for 7-day average percent weight change against P-388 leukemia in mice at a dose of 50 mg/kg; procedure, shortened: as §2
# Mus musculus [4] = experiment: Percent increase in life span against P-388 leukemia in mice was determined at a dose of 300 mg/kg; settings: P388
# Procedure, shortened: (§3)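 Male B6D2F1J mice, 5 per dose group, received 10⁶ P-388 cells ip on day 0. Dosing was ip qd × 4 on days 1-4 in sterile saline, or 10% Tween 80 for the butyl thioether. Median survival times of treated (T) and untreated control (C, 10-17 mice) groups were compared: %ILS = [(T/C) − 1]100. Weights taken on days 1 and 7.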
# Mus musculus [5] = experiment: Antitumor activity was determined for 7-day average percent weight change against P-388 leukemia in mice at a dose of 300 mg/kg; procedure, shortened: as §2
# Mus musculus [6] = experiment: Antitumor activity was determined for survival range of mice against P-388 leukemia in mice at a dose of 25 mg/kg; procedure, shortened: as §1
# Mus musculus [7] = experiment: Antitumor activity was determined for average 7-day weight change against P-388 leukemia in mice at a dose of 200 mg/kg; procedure, shortened: as §2
# Mus musculus [8] = experiment: Antitumor activity was determined for survival range of mice against P-388 leukemia in mice at a dose of 200 mg/kg; procedure, shortened: as §1
# Mus musculus [9] = experiment: Antitumor activity was determined for average 7-day weight change against P-388 leukemia in mice at a dose of 25 mg/kg; procedure, shortened: as §2
# Mus musculus [10] = experiment: Antitumor activity was determined for median survival of mice against P-388 leukemia in mice at a dose of 25 mg/kg; procedure, shortened: as §1
# Mus musculus [11] = experiment: Antitumor activity was determined for 7-day average percent weight change against P-388 leukemia in mice at a dose of 200 mg/kg; procedure, shortened: as §2
# Mus musculus [12] = experiment: Antitumor activity was determined for median survival of mice against P-388 leukemia in mice at a dose of 50 mg/kg; procedure, shortened: as §1
# Mus musculus [13] = experiment: Antitumor activity was determined for 7-day average percent weight change against P-388 leukemia in mice at a dose of 100 mg/kg; procedure, shortened: as §2
# Mus musculus [14] = experiment: Antitumor activity was determined for average weight on day 1 against P-388 leukemia in mice at a dose of 50 mg/kg
# Procedure, shortened: (§4)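 Male B6D2F1J mice, groups of 5, inoculated ip with 10⁶ P-388 cells on day 0. Drug given ip on days 1-4 (qd × 4) in sterile saline, or in 10% Tween 80 for the poorly water-soluble thioether. Average weight per mouse recorded on day 1, with reweighing on day 7 for percent weight change. Untreated control groups had 10-17 animals per experiment.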
# Mus musculus [15] = experiment: Antitumor activity was determined for survival range of mice against P-388 leukemia in mice at a dose of 300 mg/kg; procedure, shortened: as §1
# Mus musculus [16] = experiment: Antitumor activity was determined for median survival of mice against P-388 leukemia in mice at a dose of 300 mg/kg; procedure, shortened: as §1
# Mus musculus [17] = experiment: Percent increase in life span against P-388 leukemia in mice was determined at a dose of 25 mg/kg; settings: P388; procedure, shortened: as §3
# Mus musculus [18] = experiment: Antitumor activity was determined for average 7-day weight change against P-388 leukemia in mice at a dose of 50 mg/kg; procedure, shortened: as §2
# Mus musculus [19] = experiment: Antitumor activity was determined for average weight on day 1 against P-388 leukemia in mice at a dose of 25 mg/kg; procedure, shortened: as §4
# Mus musculus [20] = experiment: Antitumor activity was determined for average weight on day 1 against P-388 leukemia in mice at a dose of 300 mg/kg; procedure, shortened: as §4
# Mus musculus [21] = experiment: Antitumor activity was determined for survival range of mice against P-388 leukemia in mice at a dose of 50 mg/kg; procedure, shortened: as §1
# Mus musculus [22] = experiment: Percent increase in life span against P-388 leukemia in mice was determined at a dose of 100 mg/kg; settings: P388; procedure, shortened: as §3
# Mus musculus [23] = experiment: Antitumor activity was determined for average 7-day weight change against P-388 leukemia in mice at a dose of 300 mg/kg; procedure, shortened: as §2
# Mus musculus [24] = experiment: Antitumor activity was determined for average weight on day 1 against P-388 leukemia in mice at a dose of 100 mg/kg; procedure, shortened: as §2
# Mus musculus [25] = experiment: Percent increase in life span against P-388 leukemia in mice was determined at a dose of 50 mg/kg; settings: P388; procedure, shortened: as §3
# Mus musculus [26] = experiment: Percent increase in life span against P-388 leukemia in mice was determined at a dose of 200 mg/kg; settings: P388; procedure, shortened: as §3
# Mus musculus [27] = experiment: Antitumor activity was determined for average weight on day 1 against P-388 leukemia in mice at a dose of 200 mg/kg; procedure, shortened: as §4
# Mus musculus [28] = experiment: Antitumor activity was determined for average 7-day weight change against P-388 leukemia in mice at a dose of 100 mg/kg; procedure, shortened: as §2
# Mus musculus [29] = experiment: Antitumor activity was determined for survival range of mice against P-388 leukemia in mice at a dose of 100 mg/kg; procedure, shortened: as §1
# Mus musculus [30] = experiment: Antitumor activity was determined for median survival of mice against P-388 leukemia in mice at a dose of 100 mg/kg; procedure, shortened: as §1
# L1210 = experiment: Evaluated for cytotoxicity against L1210 mouse leukemia cells; settings: read-out: ID50 (the source's name)
# Procedure, shortened: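 L1210 murine leukemia cells in Eagle's minimal essential medium with 15% fetal calf serum, streptomycin (100 μg/mL), penicillin (100 units/mL) and 0.05 mM 2-mercaptoethanol. Cells counted by Coulter counter after 48 h exposure. ID50 is the 50% growth-inhibitory dose. Triplicate assays, standard deviation ±10%.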
structure (smiles),measurement,setting,value
O=C(O)[C@H]1OC(n2cc(F)c(=O)[nH]c2=O)[C@H](O)[C@@H]1O (stereo partly specified),Survival median,Mus musculus [1],16
same,Weight change,Mus musculus [2],10%
same,Weight change,Mus musculus [3],7%
same,ILS at 300 mg/kg,Mus musculus [4],63%
same,Weight change,Mus musculus [5],0%
same,Survival range,Mus musculus [6],14
same,Average weight,Mus musculus [7],-0.8 g mouse-1
same,Survival range,Mus musculus [8],16
same,Average weight,Mus musculus [9],2.6 g mouse-1
same,Survival median,Mus musculus [10],14
same,Weight change,Mus musculus [11],-3%
same,Survival median,Mus musculus [12],15
same,Weight change,Mus musculus [13],8%
same,Average weight,Mus musculus [14],24.2 g mouse-1
same,Survival range,Mus musculus [15],16
same,Survival median,Mus musculus [16],18
same,ILS at 25 mg/kg,Mus musculus [17],27%
same,Average weight,Mus musculus [18],1.6 g mouse-1
same,Average weight,Mus musculus [19],24.6 g mouse-1
same,Average weight,Mus musculus [20],25 g mouse-1
same,Survival range,Mus musculus [21],13
same,ILS at 100 mg/kg,Mus musculus [22],45%
same,Average weight,Mus musculus [23],0 g mouse-1
same,Average weight,Mus musculus [24],23.6 g mouse-1
same,ILS at 50 mg/kg,Mus musculus [25],36%
same,ILS at 200 mg/kg,Mus musculus [26],45%
same,Average weight,Mus musculus [27],23.8 g mouse-1
same,Average weight,Mus musculus [28],2 g mouse-1
same,Survival range,Mus musculus [29],15
same,Survival median,Mus musculus [30],16
same,IC50,L1210,> 1 mM
